Assay [1] can be described thus: Selectivity ratio of IC50 for human HT-29 cells to MIC for Staphylococcus aureus ATCC 29213. The format is functional. A digest of the protocol:
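Ratio of HT-29 IC50 (MTT assay, 24 h exposure) to MIC against S. aureus ATCC 29213 (CLSI broth microdilution, 24 h, 37 °C).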

The subject of assay [2] is Staphylococcus aureus. In words: Antibacterial activity against Staphylococcus aureus ATCC 29213 after 24 hrs by broth microdilution method. It counts as functional. As to conditions: ATCC 29213, 24 h. Background: Broth dilution looks for growth in wells or tubes with falling amounts of substance.
Assay [3] relates to Staphylococcus epidermidis. In words: Antibacterial activity against Staphylococcus epidermidis ATCC 35984 after 24 hrs by broth microdilution method. The format is functional. As to conditions: RP62A.
The subject of the next assay is HT-29. Nature of the assay: Antiproliferative activity against human HT-29 cells after 24 hrs by MTT assay. The format is cell-based. As to conditions: HT-29, 24 h. In short, it runs like this: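 HT-29 human colon adenocarcinoma cells seeded at 1 × 10⁴ cells/well in RPMI 1640 with 10% FBS and 10 µg/mL gentamicin, left overnight at 37 °C, 5% CO₂. Medium then replaced with medium holding test agents (final DMSO 0.1%; DMSO-only controls), at least 6 wells per condition, for 24 h. Viability read by MTT (0.5 mg/mL, 2 h, 37 °C), DMSO solubilization, absorbance 570 nm.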
A general note: Tetrazolium assays rely on reduction of a dye to a coloured formazan, in cell work by metabolically active cells.

In assay [4] the test system is Staphylococcus lugdunensis. Nature of the assay: Antibacterial activity against Staphylococcus lugdunensis isolate NTUH after 24 hrs by broth microdilution method. The format is functional.
The subject of assay [5] is Staphylococcus intermedius. In words: Antibacterial activity against Staphylococcus intermedius ATCC 29663 after 24 hrs by broth microdilution method. The format is functional. As to conditions: ATCC 29663, 24 h.
In assay [6] the test system is Staphylococcus aureus. Nature of the assay: Antibacterial activity against methicillin-resistant Staphylococcus aureus expressing […] subtype VT after 24 hrs by broth microdilution method. The format is functional. A digest of the protocol: (§1)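 CLSI broth microdilution. Bacteria grown overnight on LB agar, suspended in PBS, then exposed to test agents at 0.25 to 64 µg/mL in triplicate. Incubation 37 °C for 24 h. MIC is the lowest concentration with no visible bacterial growth. DMSO stocks diluted in culture medium to a final DMSO of 0.1%.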

The subject of assay [7] is Staphylococcus aureus. In words: Antibacterial activity against methicillin-resistant Staphylococcus aureus ATCC 33592 after 24 hrs by broth microdilution method. The format is functional. As to conditions: ATCC 33592, 24 h. A digest of the protocol: as §1

Molecules are shown by their SMILES. In brackets after ≈: the same amount, converted by molar mass.

Usually MIC stands for the lowest concentration that inhibits growth of the organism. With `NCC(=O)Nc1ccc(-n2nc(C(F)(F)F)cc2-c2ccc3c(ccc4ccccc43)c2)cc1` [AR-12], the Ratio in assay [1] is listed as 0.9. Moreover, the MIC (in the assay with Staphylococcus aureus [2]; in assay [3]) was 4 µg/mL (≈ 8.69 µM) throughout.
One may read the IC50 as the concentration that gives 50% inhibition. High values mean weaker potency in that assay, low ones greater potency in that assay. `NS(=O)(=O)c1ccc(-n2nc(C(F)(F)F)cc2-c2ccc(-c3ccc(Cl)cc3)cc2)cc1`: the Ratio in assay [1] amounted to 3.1. In the assay on HT-29, this compound yielded an IC50 of 12.5 µg/mL (≈ 26.2 µM). For the same compound, the results for the MIC (in the assay with Staphylococcus aureus [2]; in assay [3]) were 4 µg/mL (≈ 8.37 µM) and 8 µg/mL (≈ 16.7 µM), respectively.
`NS(=O)(=O)Nc1ccc(-n2nc(C(F)(F)F)cc2-c2ccc3ccccc3c2)cc1`: the Ratio in assay [1] amounted to 19. For the same compound, the MIC in assay [4] was 4 µg/mL (≈ 9.25 µM); in assay [5], 2 µg/mL (≈ 4.63 µM); in the assay with Staphylococcus aureus [2], 1 µg/mL (≈ 2.31 µM).
Regarding `NCCC(=O)Nc1ccc(-n2nc(C(F)(F)F)cc2-c2ccc(-c3ccc(C(F)(F)F)cc3)cc2)cc1`, the Ratio in assay [1] stood at 1.1. Further, the IC50 in the assay on HT-29 is 4.2 µg/mL (≈ 8.1 µM). For the same compound, the MIC (against Staphylococcus aureus [2]; in assay [3]) was 4 µg/mL (≈ 7.72 µM) throughout.
As to `NCCC(=O)Nc1ccc(-n2nc(C(F)(F)F)cc2-c2ccc3c(ccc4ccccc43)c2)cc1`, the Ratio in assay [1] is 1.5. In the assay with HT-29, this compound registered an IC50 of 6 µg/mL (≈ 12.6 µM). In addition, the MIC (in the assay on Staphylococcus aureus [2]; in assay [3]) was 4 µg/mL (≈ 8.43 µM) in each case.
In the case of `O=C(N[C@H](CO)[C@H](O)c1ccc([N+](=O)[O-])cc1)C(Cl)Cl` [CHLORAMPHENICOL], the MIC in assay [4] was found to be 2 µg/mL (≈ 6.19 µM); in the assay with Staphylococcus aureus [6] it was 32 µg/mL (≈ 99 µM); against Staphylococcus aureus [2] it was 8 µg/mL (≈ 24.8 µM); against Staphylococcus aureus [7], 64 µg/mL (≈ 198 µM); in assay [3], 8 µg/mL (≈ 24.8 µM).
Turning to `NCCC(=O)Nc1ccc(-n2nc(C(F)(F)F)cc2-c2ccc3c(c2)oc2ccccc23)cc1`, in assay [1], the Ratio is recorded as 1.8. Further, the MIC (with Staphylococcus aureus [2]; in assay [3]) was 4 µg/mL (≈ 8.61 µM) each time.
With `NCC(=O)Nc1ccc(-n2nc(C(F)(F)F)cc2-c2ccc3c(c2)oc2ccccc23)cc1`, the Ratio in assay [1] came to 1.6. In the assay on HT-29, this compound came in with an IC50 of 6.5 µg/mL (≈ 14.4 µM). Besides, the MIC (against Staphylococcus aureus [2]; in assay [3]) was 4 µg/mL (≈ 8.88 µM) throughout.
Take `NCCCC[C@H](N)C(=O)Nc1ccc(-n2nc(C(F)(F)F)cc2-c2ccc3c(c2)Nc2ccccc2S3)cc1`: the Ratio in assay [1] amounted to 2.6. Further, in the assay with HT-29, the IC50 was found to be 5.2 µg/mL (≈ 9.41 µM). Further, the lowest concentration to inhibit growth in the assay on Staphylococcus aureus [2] (MIC) was 2 µg/mL (≈ 3.62 µM).
For the compound `NCCC(=O)Nc1ccc(-n2nc(C(F)(F)F)cc2-c2ccc3c(c2)Nc2ccccc2S3)cc1`, in assay [1], the Ratio was 1.9. In the assay with HT-29, the IC50 stood at 7.5 µg/mL (≈ 15.1 µM). The MIC (with Staphylococcus aureus [2]; in assay [3]) was 4 µg/mL (≈ 8.07 µM) in each case.
As for `NCCCC[C@H](N)C(=O)Nc1ccc(-n2nc(C(F)(F)F)cc2-c2ccc3c(ccc4ccccc43)c2)cc1`, the Ratio in assay [1] is 4.9. Also, the IC50 in the assay with HT-29 turned out to be 19.5 µg/mL (≈ 36.7 µM).
As for `NCCCC[C@@H](N)C(=O)Nc1ccc(-n2nc(C(F)(F)F)cc2-c2ccc3c(ccc4ccccc43)c2)cc1`, in assay [1], the Ratio is listed as 0.8. The MIC (with Staphylococcus aureus [2]; in assay [3]) was 4 µg/mL (≈ 7.52 µM) throughout.
`NCC(=O)Nc1ccc(-n2nc(C(F)(F)F)cc2-c2ccc3c(c2)Nc2ccccc2S3)cc1`: the Ratio in assay [1] is given as 1.6. The MIC (with Staphylococcus aureus [2]; in assay [3]) was 4 µg/mL (≈ 8.31 µM) throughout.
On to `NCCCC[C@@H](N)C(=O)Nc1ccc(-n2nc(C(F)(F)F)cc2-c2ccc3c(c2)Nc2ccccc2S3)cc1`, for which the Ratio in assay [1] is reported as 4.4. Further, inhibition in the assay on HT-29 was half-maximal at 17.5 µg/mL (≈ 31.7 µM) (IC50). Further, the MIC (with Staphylococcus aureus [2]; in assay [3]) was 4 µg/mL (≈ 7.24 µM) throughout.
Consider `NCCCC[C@H](N)C(=O)Nc1ccc(-n2nc(C(F)(F)F)cc2-c2ccc(-c3ccc(C(F)(F)F)cc3)cc2)cc1`, for which the Ratio in assay [1] was found to be 0.8. The compound further yielded an IC50 in the assay on HT-29 of 3.3 µg/mL (≈ 5.73 µM). The MIC (against Staphylococcus aureus [2]; in assay [3]) was 4 µg/mL (≈ 6.95 µM) in each case.

For the origin of these results see ChEMBL document CHEMBL2057145, “Development of novel antibacterial agents against methicillin-resistant Staphylococcus aureus” (Bioorg Med Chem, 2012).
